Shown are actives, neighbours in structure and some others; about 4% of the full set was active somewhere.
FAS-TE inh = FAS thioesterase (human) inhibition; P49327; recombinant FAS-TE, OMFH fluorogenic substrate, fluorescence endpoint; inhibition, % at 15 µM; 360,000 compounds, 0.67% hits;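 active means compounds whose normalised, plate-corrected inhibition of enzyme fluorescence in the single-dose primary screen is 50% or more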;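 further: 0% = DMSO with enzyme and 100% = substrate without enzyme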
GRIN3A LBD mod = NR3A (human) ligand-binding domain modulation; Tm shift relative to glycine control, % at 25 µM; NR3A LBD differential scanning fluorimetry, Tm shift; 0% = protein alone, 100% = glycine-bound protein; 340,000 compounds, 2.5% hits; AID 1259313;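 active means melting temperature shift of at least 10% of the positive control shift, at one fixed dose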
Arr AP2 block = human beta-arrestin and AP2 interaction inhibition; FITC-arrestin peptide / GST-AP2 beads, flow cytometry; AP2 beta2 appendage carries R879A mutation; 340,000 compounds, 0.31% hits; inhibition, % at 10 µM; AID 504490;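 active means inhibition above a set limit, near 3 SD of compounds lacking own fluorescence, cut at about 54% in these data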;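 further: plate controls were DMSO wells for no effect and 5 µM unlabelled arrestin peptide for full effect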
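System: GST-AP2 R879A glutathione beads; medium: PBS, Tween 20 0.05%, BSA 0.1%; reagent: fluorescein-tagged arrestin peptide at 50 nM final; schedule: pre-incubation 12 min, peptide binding 1 h, room temperature; detection: flow cytometry, FL1 (488/535 nm); read-out: inhibition as reduced fluorescein signal on beads, percent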
iPSC survival up = increases survival of single human iPS cells; hiPSC single-cell survival, ATPlite luminescence; 100% = ROCK inhibitor wells, 0% = DMSO; survival enhancement, % at 20 µM; 360,000 compounds, 0.044% hits; AID 602274; in the data active means survival enhancement above about 18%;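 further: cells exposed to compounds for 16 hours before the ATP read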
SENP1 FRET inh = SENP1 (human) catalytic domain inhibition; Q9P0U3; recombinant SENP1 catalytic domain, CyPet-SUMO1-YPet FRET cleavage; inhibition, % at 10 µM; 360,000 compounds, 0.21% hits; AID 624204;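 active means inhibition at least 30% at 10 µM, raw YFP signal under a set limit, fluorescence ratio 0.5 to 1.5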;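 further: 0% = enzyme with DMSO and 100% = no enzyme wells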
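Test system: human SENP1 catalytic domain; medium: Tris pH 8 buffer plus EDTA, NaCl, BME, BSA, NP40, catalase; incubation: 50 min reaction at room temperature; technique: FRET, CFP and YFP emission; controls: no-enzyme low control and enzyme-plus-DMSO high control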
H9c2 protect = myocardial damage modulation in H9c2 cells. H9c2 cardiomyocytes, H2O2 injury protection, ATPLite, 2 h. protection from H2O2 cell death, % at 20 µM. 360,000 compounds, 0.63% hits;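 active means compounds giving at least 50% protection of heart cells from peroxide-induced death in the single-dose screen, raw or plate-pattern-corrected value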;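 further: 0% = DMSO wells with peroxide and 100% = DMSO wells without peroxide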
Arr AP2 CP1 = human beta-arrestin and AP2 interaction inhibition, cherry pick | inhibition, % at 10 µM | shares compounds with Arr AP2 block | GST-AP2 beads, FITC arrestin peptide binding, flow cytometry; GST-fused beta2-adaptin appendage, R879A mutant | 1,300 compounds, 2% hits;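 active means inhibition above a set limit, roughly 3 SD of non-fluorescent compound noise, cut at about 38% in these data; inactive means inhibition at or below that limit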;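 further: loss of bead fluorescence from 50 nM FITC arrestin peptide bound to appendage; 0% = negative control wells and 100% = excess unlabelled arrestin peptide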
GST-FITC bead = disrupts GST binding to glutathione beads, arrestin-AP2 artifact; 1,300 compounds, 2% hits; shares compounds with Arr AP2 block; GST-fluorescein binding to GSH beads, fluorescence, counter-screen; inhibition, % at 10 µM;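 active means inhibition above 50%, about 3 SD of the inhibition seen with non-fluorescent compounds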;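 further: fluorescein maleimide labelled GST captured on 4 micron glutathione beads; higher means more loss of bead fluorescence from quenching or blocked binding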
* = called active by the depositor; . = no result shown.

SMILES	FAS-TE inh	GRIN3A LBD mod	Arr AP2 block	iPSC survival up	SENP1 FRET inh	H9c2 protect	Arr AP2 CP1	GST-FITC bead
O=C(/C=C/c1ccc(F)cc1)Nc1ccc(S(=O)(=O)N2CCOCC2)cc1	14	22*	54*	0	2	1	-6	10
CC(=O)c1cccc(NC(=O)NCc2ccc3c(c2)OCO3)c1	2	-1	9	1	0	2	.	.
CN1CCN(S(=O)(=O)c2cccc(C(=O)NC3CCCC3)c2)CC1	-7	-2	60*	0	1	-2	3	3
CCOC(=O)C1=C(COC(=O)COc2ccccc2C(C)C)NC(=O)NC1C (centres undefined)	5	-1	61*	0	0	2	12	1
O=C(COC(=O)CNC(=O)C1CCCCC1)Nc1ccc(F)c([N+](=O)[O-])c1	40	-1	12	0	0	4	.	.
COc1ccc(C2CC=C(C(C)=O)CN2S(=O)(=O)c2ccc(Cl)cc2)cc1 (centres undefined)	7	.	.	-1	0	1	.	.
CC(OC(=O)c1ccc(Cl)nc1)C(=O)NCc1ccc2c(c1)OCO2 (centres undefined)	-3	-1	61*	0	2	4	9	0
CCCS(=O)(=O)NC(=O)C1(C)CCCN(C(=O)c2ccc3c(c2)OCO3)C1 (centres undefined)	-9	.	.	0	0	8	.	.
COc1cc(C(=O)Nc2ccc(C(=O)O)cc2)ccc1OC(C)=O	-7	1	6	-1	1	0	.	.
Cc1cccc(C(=O)Oc2ccc(/C=N/NC(=O)Cc3ccc([N+](=O)[O-])cc3)cc2)c1	-4	7	105*	-1	2	-14	-3	59*
CC1CCN(C(=O)CCC(=O)Nc2ccc([N+](=O)[O-])cc2)CC1	6	.	.	3	0	4	.	.
CCOC(=O)c1cn(Cc2ccc(Cl)cc2Cl)c2cc(C)nn2c1=O	-1	0	3	0	0	2	.	.
CCOC(=O)Cn1c(=NC(=O)c2cccs2)sc2cc(C(=O)OC)ccc21	-8	3	106*	1	-1	-3	-5	.
Cc1nnc(NC(=O)CCN2C(=O)C3CC=CCC3C2=O)s1 (centres undefined)	-10	.	.	3	4	5	.	.
C[C@@H](C(=O)Nc1ccc2c(c1)OCCO2)n1c(=O)[nH]c2ccccc2c1=O	-5	0	-9	0	0	2	6	-1
Cc1csc(=O)n1CCC(=O)OCC(=O)NCc1ccccc1	-10	.	.	4	2	0	.	.
CCOC(=O)[C@]12CCC=C1N(Cc1ccco1)C(=O)[C@H](CC(=O)N1CCN(C(=O)c3ccco3)CC1)C2	-15	.	.	2	-4	.	.	.
COc1ccc(CNC(=O)CN(CC2CCCO2)C(=O)CNS(=O)(=O)c2ccc(C)cc2)cc1 (centres undefined)	-1	0	77*	-2	5	3	-4	1
CCN(CC)c1ccc(C(=O)OCC(=O)Nc2cc3oc4ccccc4c3cc2OC)cc1	12	0	37	1	0	-1	-13	-5
Cc1ccc(NC(=O)c2ccc(=O)[nH]c2)cc1S(=O)(=O)N1CCCCC1	-3	-1	12	0	1	3	-7	-5
Cc1ccc(CN2C(=O)CCC2C(=O)NCCN2CCOCC2)cc1 (centres undefined)	-7	1	6	-1	2	16	-10	-4
CCc1ccc(NC(=O)Nc2cnccn2)cc1	-6	-2	-2	0	0	-8	6	0
CCOC(=O)C1=C(COC(=O)CCOc2cc(C)ccc2C)NC(=O)NC1C (centres undefined)	-5	0	-6	0	1	1	-3	-9
O=C(O)c1ccc(S(=O)(=O)NN=Cc2c[nH]c3ccccc23)cc1	-8	.	.	-1	2	10	.	.
CCOC(=O)C1=C(COC(=O)Cc2ccccc2F)NC(=O)NC1C (centres undefined)	-6	-2	16	0	0	2	-5	-10
SMILES	FAS-TE inh	GRIN3A LBD mod	Arr AP2 block	iPSC survival up	SENP1 FRET inh	H9c2 protect	Arr AP2 CP1	GST-FITC bead
C[C@H]1CN([C@@H](C)CO)S(=O)(=O)c2ccc(C#Cc3ccccn3)cc2O[C@@H]1CN(C)C(=O)C1CC1	-9	.	.	-2	-2	2	.	.
CN(Cc1ccc(Cl)cc1)C(=O)c1cc(S(=O)(=O)N2CCOCC2)ccc1N1CCCC1	10	-2	-9	0	0	1	-2	-13
O=c1c2ccccc2sn1-c1ccc(Cl)cc1Cl	-8	.	.	-1	-1	-35	.	.
CCc1nc2c(OCc3ccc(C(F)(F)F)cc3)cccn2c1N(C)C(=O)C1CC1	8	.	.	0	-2	-2	.	.
Cc1ccc(-n2c(SCC(=O)Nc3cc(C)on3)nc3c([nH]c4ccccc43)c2=O)cc1	2	2	92*	0	3	-16	10	23
CC(C)c1ccc(CC(=O)N2CCC2(C)C(=O)NS(=O)(=O)c2cccc(OC(F)F)c2)cc1 (centres undefined)	-8	.	.	-1	3	2	.	.
CCc1nc2c(OCC(=O)C(C)(C)C)cccn2c1N(C=O)Cc1ccc(OC)cc1	0	.	.	2	-5	-5	.	.
CC1(Cc2ccc(Cl)s2)C(=O)Nc2c(Cl)ccc(Cl)c21 (centres undefined)	22	.	.	0	1	-13	.	.
O=[N+]([O-])c1ccc(/C=C/c2ccc3cccc(O)c3n2)cc1	8	1	57*	-1	3	33	-8	-5
CC(=O)c1c(C)[nH]c(C(=O)OCC(=O)c2c(N)n(CC(C)C)c(=O)n(C)c2=O)c1C	-1	1	0	0	-1	-8	5	5
Cc1cc(C)n2c(NC3CCCCC3)c(-c3cccnc3)nc2n1	-10	.	.	1	50	.	.	.
O=C(NCc1ccccc1Cl)c1ccc2sc([C@@H]3O[C@H](CO)[C@H](O)[C@H](O)[C@H]3O)nc2c1	-10	.	.	0	0	9	.	.
CCc1nc2ccc(C(=O)Nc3cccc(NS(C)(=O)=O)c3)cn2c1N(CC)Cc1cccc(Br)c1	23	.	.	-2	-9	13	.	.
CCCn1c(NC(=S)Nc2ccccc2)nc2ccccc21	16	-6	63*	0	1	6	-14	4
COC(=O)Cc1ccc(NC(=S)N2CCCCC2C)cc1 (centres undefined)	-2	-1	57*	0	0	-14	-10	3
CN(Cc1ccccc1)S(=O)(=O)c1ccccc1Br	12	5	1	1	3	-2	.	.
CO/N=C/C(c1ccc(Cl)nc1)S(=O)(=O)c1ccccc1 (centres undefined)	-4	-1	57*	0	2	3	14	-3

High-throughput results deposited in PubChem BioAssay by several laboratories.
